Measured values taken from the EternaBench riboswitch data.

Tests used:
[1] = test system: MS2 coat protein; test: apparent Kd, MS2 coat protein; higher = weaker binding; RNA-MaP array; tryptophan 2.4 mM where present
Procedure, shortened: (§1)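 Green signal was scaled to red-channel RNA signal and control-cluster median Fmax, and the apparent Kd was taken as the median of filtered per-cluster binding-curve fits. The binding series used SNAP-549-labelled MS2 coat protein from 0.7 or 1.5 nM, doubling to 3 µM, on designs transcribed by stalled E. coli RNA polymerase on Illumina sequencing-chip clusters. Each series ran without and then with constant ligand in 100 mM Tris-HCl pH 7.5, 80 mM KCl, 4 mM MgCl2, BSA, DTT, yeast tRNA and Tween-20.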

[2] = test system: MS2 coat protein; test: apparent Kd, MS2 coat protein; higher = weaker binding; RNA-MaP array; theophylline 2 mM where present
Procedure, shortened: as §1

[3] = designed as: ON switch for tryptophan, no ligand
[4] = ligand present: tryptophan, designed as: ON switch for tryptophan
[5] = designed as: OFF switch for tryptophan, no ligand
[6] = ligand present: tryptophan, designed as: OFF switch for tryptophan
[7] = designed as: ON switch for theophylline, no ligand
[8] = ligand present: theophylline, designed as: ON switch for theophylline
[9] = designed as: OFF switch for theophylline, no ligand
[10] = ligand present: theophylline, designed as: OFF switch for theophylline

Row | Sequence | apparent Kd [2, 7] [nM] | apparent Kd [2, 8] [nM] | apparent Kd [2, 9] [nM] | apparent Kd [2, 10] [nM] | other results
1 | AACAUGAGGAUCACCCAUGUCCCAUGUGAACGAGGACCGGUACGGCCGCCACUCGACUGAGGCGGCACAUGAGGAUCACCCACAU |  |  |  |  | apparent Kd [1, 3]: 170 nM; apparent Kd [1, 4]: 314 nM
2 | AACAUGAGGAUCACCCAUGUGUCCUCGAAACGAGGACCGGUACGGCCGCCACUCGAAAUAAGCUGUUGACGAAAAGUCAGCAGCA |  |  |  |  | apparent Kd [1, 5]: 281 nM; apparent Kd [1, 6]: 501 nM
3 | AACAUGAGGAUCACCCAUGUGUCCUCGAAACGAGGACCGGUACGGCCGCCACUCGAAGCAUGUUGACGAAAAGUCAGCAUGCAAA |  |  |  |  | apparent Kd [1, 5]: 318 nM; apparent Kd [1, 6]: 1060 nM
4 | AACGCGGUGAUGGUAGCCGGACGCUAGGUACGAGGACCGGUACGGCCGCCACUCGGAGUCCUACGACAUGAGGAUCACCCAUGUA |  |  |  |  | apparent Kd [1, 3]: 127 nM; apparent Kd [1, 4]: 67.5 nM
5 | AAUAAUAAGGCGGCCGCCACUACACAUGAGGAUCACCCAUGUCUCGCGGGCUUGCGUUGGGAAUGUAGGACCGGGCCAAUAAUAA |  |  |  |  | apparent Kd [1, 5]: 24.3 nM; apparent Kd [1, 6]: 18.3 nM
6 | AAUAUAUAGACGGCCGCCACUGGAACCAAUACAUGAGGAUCACCCAUGUGAAAAGGAUAGGUUCACAGGACCGGGUCUUCAUGUA |  |  |  |  | apparent Kd [1, 3]: 25.7 nM; apparent Kd [1, 4]: 9.99 nM
7 | AAUUAAACAUCGGCCGCCACUUACUCAUGAGGUAACAACAUGAGGAUCACCCAUGUUUGAGGAUCAAGGACCGGGAUGUAAUUUU |  |  |  |  | apparent Kd [1, 3]: 29.8 nM; apparent Kd [1, 4]: 22.2 nM
8 | AAUUAUCAGUCGGCCGCCACUGACACAUGAGGAUCACCCAUGUAACUUGGGUUAAAUUUAAUAAACAGGACCGGGACAAAGGCUA |  |  |  |  | apparent Kd [1, 5]: 186 nM; apparent Kd [1, 6]: 184 nM
9 | AAUUUAUGGUUCUUGAUGUAGUAUCUAUUUCGAGGACCGGUACGGCCGCCACUCGUAAAUUACAUGAGGAUCACCCAUGUUAGCU |  |  |  |  | apparent Kd [1, 5]: 24.6 nM; apparent Kd [1, 6]: 29.5 nM
10 | CCUGCGUUUCUUUUCUUUCGCAGGAAUGAUACCAGUAGGGAAACCUACCCUUGGCAGCAUGGGACAUGAGGAUCACCCAUGUUAU | 350 | 55.1 |  |  | 
11 | CGAACAAAACUAAAUAAACAACUGGGUGAUACCAGUACAUGUGCGUACCCUUGGCAGCAUCCGGCCACAUGAGGAUCACCCAUGU | 64.7 | 119 |  |  | 
12 | CGAAUACGAAUUGAUACCAGCAUGUUAACAUGAGGAUCACCCAUGUUAAGGAUAACAUAAUGCCCUUGGCAGCAACGUAAAUUCG | 19.4 | 13.4 |  |  | 
13 | CGAUCUUUCGAAAGAAGGAUCGAGUCUGAUACCAGAGACGAAAGUCUCCCUUGGCAGCAGUGCCAACAUGAGGAUCACCCAUGUA | 18.7 | 21.1 |  |  | 
14 | GAGCUGAUGUAGAGCGAAUAUACGAGAGAUACCAGUACAGAAAUGUACCCUUGGCAGCUCAACUUUACAUGAGGAUCACCCAUGU |  |  | 13.8 | 15.3 | 
15 | GAGGAUCAAGUAGAUACCAGCACAUGAGGAUCACCCAUGUAAUGGUGUCCCUCAAGAACGUGCCCUUGGCAGCUACUAUCAAAAU |  |  | 16.3 | 16.3 | 
16 | GAGUUCCUGAGAGAUACCAGUGAGGCCACAUGAGGAUCACCCAUGUCCCUCACUCCGGCCCACCCUUGGCAGCUCGAAAGAUAUU |  |  | 10.9 | 68.1 | 
17 | GAUCUGUCGGGUGAUACCAGCCUCGGCGCGUCUCGCGCUGAACAUGAGGAUCACCCAUGUGGCCCUUGGCAGCACAUGACAAAUC | 574 | 44.2 |  |  | 
18 | GAUGAACUAUUUGAUACCAGACCACAUGAGGAUCACCCAUGUGAGUUUCGUCCUUAGCCGGUCCCUUGGCAGCAAAUAGUUUAUC |  |  | 16.9 | 52.5 | 
19 | GCAUGCGAUACCGAUACCAGCUACUCCAUGGCGCUCCACAUGAGGAUCACCCAUGUAAAUAGCCCUUGGCAGCGGUAUUGAGAUG |  |  | 22.7 | 315 | 
20 | GGGUAAGAUCCGGAUACCAGCGAACAUGAGGAUCACCCAUGUGAAAUAAGAUAGAAUAAACGCCCUUGGCAGCCGAAAUAGAGUU | 77.3 | 30.1 |  |  | 
21 | GGGUAUGAUCCGGAUACCAGCGAACAUGAGGAUCACCCAUGUGACCUAAGAUAGGCUAAACGCCCUUGGCAGCCGAGAUUGCGUU | 48.4 | 31.5 |  |  | 

Row | Sequence | apparent Kd [2, 7] [nM] | apparent Kd [2, 8] [nM] | apparent Kd [2, 9] [nM] | apparent Kd [2, 10] [nM] | other results
22 | GUACAUGAGGAUCACCCAUGUGGUAGGGAUACCAGCCAGAAGAAAGGCCCUUGGCAGCUUGUAUUUAGUGUGGGUUUGUUUGUUC |  |  | 23.4 | 54.9 | 
23 | GUAUGGAAACAUACUAGGGUAUCAUGAGAUACCAGUACAGAAAUGUACCCUUGGCAGCUCAAGCAUACAUGAGGAUCACCCAUGU |  |  | 16.4 | 27.1 | 
24 | UAACAUGAGGAUCACCCAUGUAUAGUCGAUACCAGCUCAAGGGAGAGCCCUUGGCAGCGACACUGGUAUCCAUGGGUGUGGAUAC | 82.3 | 81.3 |  |  | 
25 | UAUAUAUAUAGGGAUACCAGCAGAGAAAACGUUUAUCCUAACAUGAGGAUCACCCAUGUAUGCCCUUGGCAGCUUUAUAUAUAUA |  |  | 22.9 | 31.2 | 
26 | UAUAUAUAUAGUGAUACCAGCAGAGAAAACGUUUAUCCUAACAUGAGGAUCACCCAUGUAUGCCCUUGGCAGCGUUAUAUAUAUA |  |  | 24 | 32.4 | 
27 | UAUAUAUAUAUGGAUACCAGCAGAGAAAACGUUUAUCCUAACAUGAGGAUCACCCAUGUAUGCCCUUGGCAGCUGUGUAUAUAUA |  |  | 22.2 | 26.8 | 
28 | UCACGUGGGAAUGAUACCAGCCACAUGAGGAUCACCCAUGUGCAUGGUGUGAGCUUCACGGGCCCUUGGCAGCAUUUCAAGUCGC |  |  | 48 | 69.5 | 
29 | UCGUGUAUAUCGGAUACCAGUGAAAACGAUACAUGAGGAUCACCCAUGUGAGUUGAUGUACACCCUUGGCAGCUGUAUAUAUCUA | 19.3 |  |  |  | 
30 | UCGUGUGUUUCGGAUACCAGUGUGGUCGAUACAUGAGGAUCACCCAUGUUAGAGGAGGUACACCCUUGGCAGCCGGCUGUUGCGG | 108 | 51.1 |  |  | 
31 | UGACAUUGCUCAGAUACCAGACAUGAGGAUCACCCAUGUACCAAGAAAACGUACAAUAAUGUCCCUUGGCAGCUGAGCAAUGUCU |  |  | 101 | 549 | 
32 | UGUAACAUGAGGAUCACCCAUGUGAGUGAUACCAGAUUAGUAUUAGUCCCUUGGCAGCACAUUGGGCGAGUGUAUAGUCUAUGCG | 154 |  |  |  | 
33 | UGUUUGGUGCGCGAGUGUUGGAUAAUUGAUACCAGUGUAGAAGUGCGCCCUUGGCAGCGAAUCCUAACAUGAGGAUCACCCAUGU | 46.1 | 57.8 |  |  | 
34 | UUAGAUAUGACAGAUACCAGCGUGUUAUAAAACAUGAGGAUCACCCAUGUAGUGAUCGAGCGCCCUUGGCAGCUGGUGUGUUUGG | 69.6 | 208 |  |  | 
35 | UUAGAUAUGACAGAUACCAGCGUGUUGUAGAACAUGAGGAUCACCCAUGUAGUGAUCAAGCGCCCUUGGCAGCUGGUAUGUUUGG | 170 | 221 |  |  | 
36 | UUAUAUAUACAUGAGGAUCACCCAUGUGAUACCAGCCUGGAAACAGGCCCUUGGCAGCACAAAUACUCCAGAAAAUAUAAUAAAU |  |  | 26.7 | 199 | 
37 | UUAUUUAUAAUGGAUACCAGUGCUGUGGCCCGGCAUCCUGACAUGAGGAUCACCCAUGUGUACCCUUGGCAGCUGUUAUGGGUUU |  |  | 22.6 |  | 
38 | UUCUACAUGAGGAUCACCCAUGUGGGUGAUACCAGCACUUUUUGGUGCCCUUGGCAGCACAUGAGAAUACCGUACGAUCGGCGAU | 265 | 700 |  |  | 
39 | UUUGAUAUGACAGAUACCAGCGUGUUGUUGAACAUGAGGAUCACCCAUGUAGUGAUCAAGCGCCCUUGGCAGCUGGUGUGUUAGG | 125 | 82.7 |  |  | 
40 | UUUUUCGCGUUUGAUACCAGCAGAGUUGUUCUGGUCUGGUACAUGAGGAUCACCCAUGUCUGCCCUUGGCAGCAAACGGGAGAAG |  |  | 11.5 | 14.7 | 
41 | UUUUUUAUUAUGGCGUAUCGGAAAACCGAUACCAGUACAGAAAUGUACCCUUGGCAGCGGCGUUUUACAUGAGGAUCACCCAUGU |  |  | 13.9 | 20.1 | 
